For this data set, the system named is MS2 coat protein. Briefly: apparent Kd, MS2 coat protein; higher = weaker binding; RNA-MaP array; FMN 200 µM where present. The essentials: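 Stalled E. coli RNA polymerase transcribed the designs on Illumina sequencing-chip clusters. SNAP-549-labelled MS2 coat protein was titrated from 0.7 or 1.5 nM, doubling to 3 µM, without and then with constant ligand, in 100 mM Tris-HCl pH 7.5, 80 mM KCl, 4 mM MgCl2, BSA, DTT, yeast tRNA and Tween-20. Per-cluster binding curves were fitted to green signal normalised to red-channel RNA signal and control-cluster median Fmax. The apparent Kd is the median of the filtered fits.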

Where [1] appears, read: designed as: OFF switch for flavin mononucleotide, no ligand.
Setting [2] is: ligand present: flavin mononucleotide, designed as: OFF switch for flavin mononucleotide.
The mark [3] stands for this setting: designed as: ON switch for flavin mononucleotide, no ligand.
The mark [4] stands for this setting: ligand present: flavin mononucleotide, designed as: ON switch for flavin mononucleotide.

One may read the apparent Kd as the concentration giving half-maximal binding under the conditions of the assay. Turning to “GUCAGCUCGUGAGGAUAUACAACACUGCUUCGGAAGUGUAUUAAGAUCACAUGAGGAUCACCCAUGUAGAAGGCACGAGCUGAU”, the “apparent Kd” value under setting [1] came to 13.7 nM and the “apparent Kd” value under setting [2] was 225 nM.
As for “ACUUGUGAAGGAUAUACUGGCGACAUGCGCUCAACACGCGCACAUGAGGAUCACCCAUGUAGAAGGUCAAACAU”, the “apparent Kd” value was determined as 24.7 nM under setting [1] and 34.8 nM under setting [2].
For “CCAGCGCGUGUGAGGAUAUGCUGGUCCUUGGAUCAGCAGAAGGCACAUGAGGAUCACCCAUGUGAGUGCGUUGG” the same measures were 15.7 nM and 47.2 nM.
For “GCACUGGAUGUAGGAUAUCAGGACGAUAAGUCCUGAGAAGGACAUGAGGAUCACCCAUGUGAAAAUUCCAGUGCAAAUAAUAUA” the same measures were 13 nM and 19.1 nM.
“AGCUCCGCGGCCACUUAUUGUGCACAUGAGGAUCACCCAUGUCAGGAUAUCCUUGAGCCUCACAAGGAGAAGGGACAUAAGGUU”: the “apparent Kd” value amounted to 643 nM under setting [1] and 334 nM under setting [2].
Turning to “ACUAGAUGAGGAUAUGCAUAUUUUCGUGUUCUUCUAGGUUAACAUGAGGAUCACCCAUGUAGAAGGCGUCUAUU”, the “apparent Kd” value is, setting by setting: under setting [1], 20.6 nM; under setting [2], 38 nM.
Turning to “AAAUUGCUAGAGGAUAUCGGAUAGGAUCUAUCGCGAGAAGGUUGGACAUGAGGAUCACCCAUGUUCUGUUGGGA”, the “apparent Kd” value is 24.4 nM under setting [1] and 26.1 nM under setting [2].
“UAGGGCGAGUUAUGUACAAGAUACAUGAGGAUCACCCAUGUGUAGGAUAUGACCCUUAUCGCUGGUCAGAAGGGCACGAGAAUC”: the “apparent Kd” value under setting [1] is 74.1 nM and the “apparent Kd” value under setting [2] amounted to 94.2 nM.
Turning to “AGUCGGAGCAGAGGAUAUAUACAUGAGGAUCACCCAUGUAAAUGGAAUAGCUGGAAACAGCAAGUAUAGAAGGCUGCUCCGACA”, the “apparent Kd” value reads like this: under setting [1], 39.5 nM; under setting [2], 118 nM.
Regarding “GCGUCAGAAUUAAUUGUGACAGACAGAAGGCAAUAGUUCAUGUCAGACAUGAGGAUCACCCAUGUUGAGGAUAUGUAUUUACAC”, the “apparent Kd” value worked out at 6.05 nM under setting [1] and 6.29 nM under setting [2].
For “AGAUGACGAUGUUAUCUUCGUCGGACAUGAGGAUCACCCAUGUAGGAUAUGCUACUCAAAGAGUAGCAGAAGGACAUGUGUCUU” the same measures were 37.4 nM and 245 nM.
For “CGGCAAGUCACAGGAUAUGGUGAUGUACAUGAGGAUCACCCAUGUCCGUCUUCUCUCACAAGAUGCCAGAAGGGUGACUUCCAG”, the “apparent Kd” value under setting [3] turned out to be 946 nM and the “apparent Kd” value under setting [4] turned out to be 140 nM.
On to “CGCAAGUCAGGAUAUUCGACUGGUAAAUCAGUGGAUCAGUAGGAGAAGGGACAUGAGGAUCACCCAUGUAUGUA”, for which the “apparent Kd” value is, setting by setting: under setting [1], 43.2 nM; under setting [2], 51.2 nM.
For “GGUGCGUGUGUGAGGAUAUGCUGGUCCUUGGCUCGGCAGAAGGCACAUGAGGAUCACCCAUGUGGUGUCGUGCC”, the “apparent Kd” value runs as follows: under setting [1], 22.8 nM; under setting [2], 49.8 nM.
Take “UCCCUAAGGCGGGCCGACCAUACAUGAGGAUCACCCAUGUCGAGAAGGUGCUCACGGGUGGGUGGCAAGGAUAUCGGGUCGGAU”: the “apparent Kd” value by setting is: under setting [3], 78.8 nM; under setting [4], 40.5 nM.
For “UAUAUAUAGUAAGGAUAUGUAUUAAAUUUAUAAACAGAAGGUACUGACAUGAGGAUCACCCAUGUUUUAGUGUGGGCAUGUAGA”, the “apparent Kd” value under setting [1] turned out to be 99.6 nM and the “apparent Kd” value under setting [2] was 148 nM.
For “AAAAAGUCAGGAUAUAUCAAAGCCUAUGAAAGUGGGAAAGGGUAGAAGGGACAUGAGGAUCACCCAUGUAAAAA” the same measures were 52 nM and 50.3 nM.
Consider “UAAAGUGUGGAGGAUAUGGACCGCGCUAGUGGUCCAGAAGGUCAAACAUGAGGAUCACCCAUGUCCCGUGAUUA”, for which the “apparent Kd” value reads like this: under setting [1], 54.5 nM; under setting [2], 67.7 nM.
Take “UAAUCUCAGAUAGGAUAUAUAGGAUAACUUAAGACCUAACAUGAGGAUCACCCAUGUGAUUAUUCGUAGAAGGAUCAAUGACCC”: the “apparent Kd” value by setting is: under setting [3], 189 nM; under setting [4], 200 nM.
With “ACCUUACAUGAGGAUCACCCAUGUCAGGAUAUCUCGGGCGGCUGGAGACCAGCCGCCCAGAGAAGGGACGAGGA”, the “apparent Kd” value reads like this: under setting [1], 14.4 nM; under setting [2], 15.6 nM.
Consider “GGAGGACAUGAGGAUCACCCAUGUGGAUGAACGCUAGGAUAUGCGUGCAGGAAGAGUGGAGCAGAAGGAGUGGGAU”, for which the “apparent Kd” value came to 26.4 nM under setting [3] and 19.3 nM under setting [4].
Consider “GUGGUCAGACAUGAGGAUCACCCAUGUGGAAUAAAUAACAGACAGGAUAUUAAAUAUAGGAUAUAUAAGAAGGGUCGAUUGGUG”, for which the “apparent Kd” value is, setting by setting: under setting [3], 91.1 nM; under setting [4], 91.6 nM.
On to “UUUUAACAUGAGGAUCACCCAUGUGAGGAUAUCGAAAUUUAUAUUAAUAUUUUUAUAACGAGAAGGCACAUUUU”, for which the “apparent Kd” value is, setting by setting: under setting [1], 70.1 nM; under setting [2], 75.2 nM.
For “AAAAAACAAGGAUAUACGGAUGAAGAUUGUCUUAAUUUUUGACAUGAGGAUCACCCAUGUAGAAGGUGUUAAAA” the same measures were 198 nM and 342 nM.
Turning to “AACAUGUGAGGAUAUUAGUUGUACGUCAAUAGACGUAUAAGUGAGAAGGCACAUGAGGAUCACCCAUGUUCCUG”, the “apparent Kd” value is 43.7 nM under setting [1] and 464 nM under setting [2].
“GGGUACAUCGGAGGAUAUCAUGUAAAUACAUGAGGAUCACCCAUGUCGAUGGAGACAUCGGAGAUUGAGAAGGCCGAGGUACCG”: the “apparent Kd” value by setting is: under setting [3], 191 nM; under setting [4], 9.91 nM.
With “CCUCAACAGUAGGAUAUCAUAAAACUAUUGUGAUGAGAAGGACUGACAUGAGGAUCACCCAUGUUAACGUGAUA”, the “apparent Kd” value under setting [1] was 19.6 nM and the “apparent Kd” value under setting [2] worked out at 30.5 nM.
For “GUACUCAUGUAAGGAUAUGCAGCCGAAACGGCUGCAGAAGGUACUAUAAUACAUGAGGAUCACCCAUGUCAAAAUAAAAUAGUU”, the “apparent Kd” value reads like this: under setting [3], 116 nM; under setting [4], 35.4 nM.
In the case of “UUAAACGCAGGAUAUACAUUUUUUUUAUUAUCCUCAUAAAUACAUGAGGAUCACCCAUGUAGAAGGGCGAAAUU”, the “apparent Kd” value reads like this: under setting [1], 239 nM; under setting [2], 210 nM.
For “CUUUCGUGAGGAUAUCAGUAGUAAAAUAAUAAAAUUACUACUGAGAAGGCACAUGAGGAUCACCCAUGUUCCUC” the same measures were 24.4 nM and 134 nM.
Regarding “CGAGACCUCACAGGAUAUGCUGGACUUUGUCCAGCAGAAGGGUGAAAACAUGAGGAUCACCCAUGUAUGGUCUCCAAAUUUAAU”, the “apparent Kd” value by setting is: under setting [3], 176 nM; under setting [4], 13.9 nM.
For “GAAUAAUUGAUCCAAUUUAUCUACAUGAGGAUCACCCAUGUGCAGGAUAUCGUAAAAUUUAAUAACGAGAAGGGCAAGAACGGU”, the “apparent Kd” value under setting [1] is 135 nM and the “apparent Kd” value under setting [2] was 385 nM.
As for “AGCAUGUGAGGAUAUGCAGACUCCGGUAAAUCUGGAGUCCGGUAGAAGGCACAUGAGGAUCACCCAUGUGAGAU”, the “apparent Kd” value by setting is: under setting [1], 43.4 nM; under setting [2], 119 nM.
As to “GUAUCUUAUGAGAAGGCGAUCAUGAAACAUGAUCGAGGAUAUCAUGUAAACAUGAGGAUCACCCAUGUAUGGGUAUUAUGGUAC”, the “apparent Kd” value under setting [3] stood at 179 nM and the “apparent Kd” value under setting [4] was 71.9 nM.
Consider “AUCAGCUCGUCAGGAUAUACGUCACUGCGUCAGCAGUGUGGUAAGAUCACAUGAGGAUCACCCAUGUAGAAGGGACGAGCUGCU”, for which the “apparent Kd” value was determined as 14 nM under setting [1] and 264 nM under setting [2].
With “CGCUACUACCAGAAGGACAUGAGGAUCACCCAUGUAGGAUAUGGGUUACACGUUCCUGUGUAUUGUUACUACGCUACGUAUGCG”, the “apparent Kd” value by setting is: under setting [3], 168 nM; under setting [4], 11.9 nM.
Turning to “UGGUGAAGUGUAGGAUAUGGAGAUGGGUUUUGGCCAGAAGGACAUGAGGAUCACCCAUGUGGUAGAGGGUUGGUGGUAGCUCGU”, the “apparent Kd” value by setting is: under setting [1], 62.4 nM; under setting [2], 49.8 nM.
Turning to “UGAGAGUGAGGAUAUACGUCGCUGGUCCCGAUGGACGCAUGACAUGAGGAUCACCCAUGUAGAAGGCAUUUCCC”, the “apparent Kd” value reads like this: under setting [1], 33.8 nM; under setting [2], 128 nM.
Consider “GUAUAUACGUGGUACAUGAGGAUCACCCAUGUGUCUUUACAUGAGGAUAUGGAUUCUAAUUGGAUCCAGAAGGCAUGUAUAUAC”, for which the “apparent Kd” value by setting is: under setting [3], 73.1 nM; under setting [4], 27 nM.
For “GCUGCAUAGUCAGGAUAUGCAAAGUAAUAUAUGGAAACAUAUAUUACAACAUGAGGAUCACCCAUGUAGAAGGGACUGUGCAGU”, the “apparent Kd” value was 15.9 nM under setting [1] and 14.8 nM under setting [2].
As to “GGUGCGUUUGUGAGGAUAUGCUGGUCCUUGGUUCGGCAGAAGGCACAUGAGGAUCACCCAUGUGGUGUCGUCCC”, the “apparent Kd” value is, setting by setting: under setting [1], 33 nM; under setting [2], 98.6 nM.
With “AUCAGGCAAGGAUAUGAUAUAGGACACAUGAGGAUCACCCAUGUCCACCGAACGAUCGUUUCAGAAGGUGCACAGU”, the “apparent Kd” value was found to be 72.8 nM under setting [1] and 41 nM under setting [2].
As to “AAUAAACUCACAGGAUAUAGCAGAGGUCGCCUGAACUUACAGGCGACUAUGCUAGAAGGGUGACCACAUGAGGAUCACCCAUGU”, the “apparent Kd” value is, setting by setting: under setting [3], 974 nM; under setting [4], 170 nM.
As to “GCAUGCAUAGCGAUAUGAUCGAGAGAUCAUGUCGCUAAAUUUAGAAGGACAUGAGGAUCACCCAUGUAGGAUAUGGGAGCAUGA”, the “apparent Kd” value is, setting by setting: under setting [3], 44.6 nM; under setting [4], 11.5 nM.
For “GUCUUACAUGAGGAUCACCCAUGUGAGGAUAUGGUUUCGCUGGCCGUAGCCAGUGGAACCAGAAGGCGCAUGAU”, the “apparent Kd” value under setting [1] was determined as 25.7 nM and the “apparent Kd” value under setting [2] was 44.9 nM.
On to “AGUAACAGAGGAUAUACUAUUUUAUGUGUUUGUUGUUUUAAACAUGAGGAUCACCCAUGUAGAAGGCUGAAUAA”, for which the “apparent Kd” value is 21.4 nM under setting [1] and 24.1 nM under setting [2].
For the sequence “AAGUUGUCAGGAUAUCGUUAAUUUAGUUGUUUGUAUUAGUUCGAGAAGGGACAUGAGGAUCACCCAUGUUUGCA”, the “apparent Kd” value is, setting by setting: under setting [1], 26.4 nM; under setting [2], 34 nM.
With “GAAGUUAGAGGAUAUACAUGAGGAUCACCCAUGUGUGUUGUGAACGAUGUACGUUUAUGUAGAAGGCUAACUUC”, the “apparent Kd” value is, setting by setting: under setting [1], 23.6 nM; under setting [2], 106 nM.

Source of the values: the EternaBench riboswitch data.
